Bioassay records (PubChem)
PAX8 reporter: inhibitors of PAX8-driven TPO luciferase reporter, primary screen, RMG-I cells, single concentration; SteadyGlo, 24 h; inhibition, % at 12.6 µM; hit rate 1.2% among 360,000;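 active = mean replicate inhibition at least 60% with every replicate also reaching 60%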;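 note: luciferase light reporting Pax8 driven TPO promoter activity; plate controls were median of neutral control wells for no effect and mitoxantrone controls for full effect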
FN deposition inh: inhibitors of fibronectin matrix deposition, primary screen, AH1F cells, Alexa488-fibronectin fluorescence, plate reader. AH1F fibroblasts, overnight. inhibition, % at 12.6 µM. hit rate 0.086% among 350,000. AID 743247, 2014;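 active = mean inhibition across replicates of 30% or more, regardless of how many single replicates reach that level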;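 note: positive control wells lacked labelled fibronectin entirely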
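Material: AH1F fibroblast monolayer depositing Alexa488-labelled fibronectin into matrix / Amount: 10000 AH1F cells per well / Signal: fluorescence 485/525 nm / Medium: DMEM, 2% serum / Compound: single dose, pinned / Incubation: 1 h cell adhesion before compound, then overnight fibronectin incubation / Reagent: Alexa488-FN, 24 nM final / Read-out: inhibition of fibronectin deposition signal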
FGF22 binding: binders of human FGF22 protein, primary screen, FGF22 synaptogenesis inhibitor project, biophysical, thermal shift, single point; recombinant FGF22 thermal shift, SYPRO orange fluorescence; percent of sucrose octasulfate shift, DMSO zero; activity (Tm shift, normalised), % at 9.99 µM; hit rate 1.5% among 340,000;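 active = mean Tm shift, scaled 0 neutral to 100 positive control, at about 1.3% or above, every replicate too, limit read from the data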
Target sequence (Q9HCT0 whole entry, looked up): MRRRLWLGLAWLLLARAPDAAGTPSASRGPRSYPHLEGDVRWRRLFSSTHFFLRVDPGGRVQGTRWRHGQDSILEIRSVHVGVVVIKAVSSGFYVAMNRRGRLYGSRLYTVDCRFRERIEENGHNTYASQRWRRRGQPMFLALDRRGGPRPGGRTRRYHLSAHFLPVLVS
HIV Env fusion: inhibitors of HIV-1 Env-driven cell-cell fusion, primary screen, HeLa-JRFL effector, CEM21 target cells, luciferase | AID 651610, 2012 | inhibition, % at 12.3 µM | hit rate 1.1% among 360,000;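 active = mean replicate inhibition score of at least 50 and every replicate individually at or above 50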;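 note: 0% = plate neutral controls and 100% = maraviroc near 300 nM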
EWS-Fli inh: EWS/Fli-driven NR0B1 reporter inhibitors, primary screen, A673 cells, NR0B1 luciferase, luminescence, MLPCN library | viability-normalised | hit rate 0.67% among 350,000 | inhibition, % at 12.6 µM;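 active = mean inhibition of at least 50% after viability correction, with every replicate also passing that limit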;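 note: firefly luciferase signal divided by Alamar Blue viability fluorescence both relative to DMSO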
PGC1a acetyl inh: inhibitors of PGC1a acetylation signal, primary screen, cell-based, U2OS, AlphaScreen, inhibitor mode; AlphaScreen anti-acetyl-lysine; with virally co-expressed GCN5 acetyltransferase; inhibition, % at 15.6 µM; hit rate 0.17% among 350,000; AID 651687, 2012;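 active = every replicate shows inhibition of at least 40%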;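 note: 0% = neutral control wells and 100% = positive control wells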
Starred values were filed as active, the others as inactive; i = inactive; ? = inconclusive; nt = no result given; ! = not active in a repeat; [ ] = dose if it differs, or a comment. Sampled rows, rich in hits. Any-hit rate of the full collection: about 3.1%.

SMILES | PAX8 reporter | FN deposition inh | FGF22 binding | HIV Env fusion | EWS-Fli inh | PGC1a acetyl inh
COc1ccc2nc(C)cc(NCCN3CCOCC3)c2c1 | -12 | 3 | 0 | -13 | 9 | -1
O=C(Nc1ccc(F)cc1)NC1CCN(Cc2nnnn2Cc2ccco2)CC1 | nt | nt | nt | 61* | nt | 8
COc1ccccc1NC(=O)c1ccc(NC(=O)CN(C)Cc2ccccc2F)cc1 | 13 | 0 | 43* | 15 | 2 | nt
COc1ccc(-c2ccc(NC(=O)c3ccco3)cc2)nn1 | ? | 16 | 1.8* | 23 | 64* | nt
COc1ccc(NC(=O)N(C)C[C@H]2Oc3c(NC(=O)Nc4ccc(C(F)(F)F)cc4)cccc3C(=O)N([C@H](C)CO)C[C@H]2C)cc1 | nt | nt | nt | -6[16.7 µM] | 13 | 3
C[C@@H]1CCCCO[C@H](CN(C)C(=O)Nc2ccc(F)cc2)[C@@H](C)CN([C@@H](C)CO)C(=O)c2cc(NC(=O)Nc3ccc(C(F)(F)F)cc3)ccc2O1 | 95* | nt | 1 | 12[16.7 µM] | -1 | -1
CC1(C)CC(=O)C2=C(C1)NC1=C(C(=O)c3ccccc31)C2c1cccnc1 (stereo unspecified) | 3 | 2 | 44* | -1 | 8 | nt
COC(=O)[C@H]1[C@H](CO)[C@H]2Cn3c(cccc3=O)[C@H]2N1C(=O)C1CCC1 | nt | nt | 0 | nt | 3 | nt
CCC(=O)Nc1ccc2c(c1)OC[C@H](C)N(CC1CCCCC1)C[C@H](C)[C@@H](OC)CN(C)C2=O | -3 | -11 | nt | 87*[16.7 µM] | 0 | -11
O=C(c1ccccc1F)N1C[C@H]2O[C@@H](CNS(=O)(=O)c3ccccc3)CC[C@H]21 | -7 | nt | nt | 55[16.7 µM] | -3 | 0
CC(C)(C)c1ccc(COC(=O)Nc2ccc(F)cc2)cc1 | -2 | -4 | 0 | 6 | -42 | nt
Fc1ccc(-c2nc(-c3cccs3)no2)cc1 | -86 | 5 | 0 | -80 | -75 | 3
Cc1noc(C)c1S(=O)(=O)Nc1ccc2c(c1)C(=O)N([C@H](C)CO)C[C@@H](C)[C@H](CN(C)Cc1ccccc1)OCCCC[C@H](C)O2 | -17 | 4 | 0 | -43[16.7 µM] | 4 | 9
COc1ccc(C(=O)C(C)N(C(=O)c2ccc(Cl)cc2Cl)N2C(=O)C3C4C=CC(C4)C3C2=O)cc1 (stereo unspecified) | nt | nt | nt | 123* | nt | 8
CC(C)C[C@@H](CN1CCC[C@H]1CN1C(=O)C(=O)NC[C@@H]1Cc1ccccc1)N1C[C@H](Cc2ccc(O)cc2)N(CC2CCCCCC2)C(=O)C1=O | 68* | -17 | 0 | -133 | 8 | nt
CCC(=O)N1[C@H](CO)[C@H](c2ccc(-c3ccc(F)cc3)cc2)C12CN(C(C)=O)C2 | nt | nt | 0 | nt | -4 | 5
C[C@H](CO)N1C[C@H](C)[C@@H](CN(C)Cc2ccc(Oc3ccccc3)cc2)Oc2ccc(NC(=O)CCN3CCOCC3)cc2C1=O | nt | 3 | 1 | nt | 2 | 1
C[C@@H]1CN([C@@H](C)CO)C(=O)c2cc(C3=CCCC3)cnc2O[C@H]1CN(C)C(=O)CN(C)C | nt | -2 | -1 | -24[16.7 µM] | 4 | -5
CN(CC(=O)NCCN1CCOCC1)S(=O)(=O)c1ccc(Cl)cc1 | 0 | 0 | 43* | 1 | 8 | -2
C[C@H]1CN([C@@H](C)CO)C(=O)c2cccc(NC(=O)C3CCCCC3)c2O[C@@H]1CN(C)CC1CCCCC1 | -22 | nt | 0 | 9[16.7 µM] | 8 | -6
COc1cc(C(=O)N/N=C(\c2ccccc2)c2ccccn2)cc(OC)c1OC | 72* | -7 | 0 | 25 | 25 | nt
COc1cccc(CNc2nc3cc(-c4ccccc4)sc3c(=O)n2C)c1OC | 34 | 5 | 0 | 66* | 11 | nt
CC(Sc1ncnc2ccccc12)C(=O)Nc1ccc2c(c1)OCCO2 (stereo unspecified) | 63* | 1 | nt | 31 | nt | nt
C=CCC[C@H](Cc1ccc(F)cc1)C(=O)OC[C@@H](NC(=O)[C@H](CC=C)CC(=O)NCCO)C(C)(C)C | -9 | -5 | 0 | 90* | 10 | nt
COc1ccc(S(=O)(=O)N(Cc2ccccc2)Cc2nc3ccccc3c(=O)[nH]2)cc1 | nt | nt | nt | nt | nt | 10
SMILES | PAX8 reporter | FN deposition inh | FGF22 binding | HIV Env fusion | EWS-Fli inh | PGC1a acetyl inh
O=C(C[C@@H]1CC[C@@H]2[C@H](COC[C@H](O)CN2C(=O)c2cccnc2)O1)NCc1ccccc1 | -19 | -4 | 0 | nt | 2 | 6
CNC[C@H]1OCCCC[C@@H](C)Oc2ccc(NS(=O)(=O)c3ccc(F)cc3)cc2C(=O)N([C@H](C)CO)C[C@@H]1C | -14 | -3 | 0 | 11[16.7 µM] | -6 | -3
C[C@@H]1CCCCO[C@H](CN(C)S(=O)(=O)c2ccccc2)[C@H](C)CN([C@H](C)CO)C(=O)c2cc(NC(=O)Nc3ccccc3)ccc2O1 | 32 | nt | 0 | 12[16.7 µM] | -10 | -11
C[C@@H]1CCCCO[C@H](CN(C)C(=O)Nc2cccc3ccccc23)[C@H](C)CN([C@@H](C)CO)C(=O)c2cc(N(C)C)ccc2O1 | 71* | nt | -1 | 18[16.7 µM] | 13 | -2
O=[N+]([O-])c1ccc(CSc2nnc(SCc3ccccc3)s2)cc1 | -3 | 12 | 44* | 11 | -13 | 1
CCN(CC)CCNS(=O)(=O)c1ccc(Cl)cc1 | -9 | -7 | nt | -61 | nt | -1
O=[N+]([O-])c1ccc(/C=C/c2ccc3ccccc3n2)cc1 | -19 | 7 | 0 | -238 | 59* | 8
CC1C(=O)N(Cc2cn(CCC3OCCCO3)nn2)CCS(=O)(=O)N1Cc1ccc(-c2ccccc2)cc1 (stereo unspecified) | 6 | 4 | 0 | nt | 0 | 0
COCC(=O)Nc1ccc2c(c1)[C@@H]1C[C@@H](CC(=O)N3CCOCC3)O[C@@H](CO)[C@@H]1O2 | -18 | -9 | 0 | -2[16.7 µM] | 0 | 0
Cc1c(C(=O)NC(=S)Nc2ccccc2N2CCCC2)cccc1[N+](=O)[O-] | 14 | nt | 0 | -30 | 77* | nt
Cc1ccc(S(=O)(=O)Nc2cccc3c2O[C@H](CN(C)C(=O)Nc2ccc(F)cc2)[C@@H](C)CN([C@H](C)CO)C3=O)cc1 | -16 | 13 | 0 | -5[16.7 µM] | -12 | 0
CN(C)C(=O)c1cccc(-c2ccc([C@@H]3[C@@H](C#N)N(C(=O)C4CCCC4)[C@H]3CO)cc2)c1 | -37 | 6 | nt | -23[16.7 µM] | -5 | -13
COc1cccc(NC(=O)N2C[C@H](O)COC[C@@H]3O[C@H](CC(=O)NC4CCC4)CC[C@H]32)c1 | -24 | -10 | 0 | nt | 2 | 1
